From ChEMBL document CHEMBL1121698, “Cyclic urea and thiourea derivatives as inducers of murine erythroleukemia differentiation” (1981)

Tests used:
Type in all cases: functional, Mus musculus
[1] = system: Friend leukemia cell line; assay: Percent of untreated control cell growth evaluated in friend leukemia cells on day 3 at a concentration of 0.1-10 mM
Summary of the method: (§1)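 Friend murine erythroleukemia clone 745A grown in suspension at 37 °C, 10% CO2, in DMEM with 15% fetal calf serum, streptomycin and penicillin. Agent added at seeding of exponentially growing cells (10^5 cells/mL), continuous exposure over twofold-graded concentrations. Cell numbers counted electronically on days 3 and 6, expressed relative to untreated control. At least two separate experiments.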

[2] = system: Friend leukemia cell line; assay: Cell growth of friend erythroleukemia cells measured as percentage of control on day 6 at a concentration of 0.1-10 mM; summary of the method: as §1
[3] = system: Friend leukemia cell line; assay: The degree of erythroid maturation was measured by assessing the proportion of benzidine-positive friend leukemia cells at a concentration of 0.1-10 mM
Summary of the method: (§2)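 Friend erythroleukemia clone 745A cells seeded at 10^5 cells/mL in DMEM with 15% fetal calf serum at 37 °C, 10% CO2. Agent given at seeding, continuous exposure, twofold-graded concentrations; Me2SO positive control in each experiment. On day 6, hemoglobin-containing cells scored cytologically by staining with acid benzidine peroxide. Optimum concentration averaged from at least two experiments.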

[4] = system: Friend leukemia cell line; assay: Cell growth of friend erythroleukemia cells measured as percentage of control on day 6 at a concentration of 2 mM; summary of the method: as §1
[5] = system: Friend leukemia cell line; assay: Percent of untreated control cell growth evaluated in friend leukemia cells on day 3 at a concentration of 2 mM; summary of the method: as §1
[6] = system: Friend leukemia cell line; assay: The degree of erythroid maturation was measured by assessing the proportion of benzidine-positive cells at a concentration of 2 mM; summary of the method: as §2
[7] = system: Friend leukemia cell line; assay: Percent of untreated control cell growth evaluated in friend leukemia cells on day 3 at a concentration of 4 mM; details: at 4 mM
[8] = system: Friend leukemia cell line; assay: Cell growth of friend erythroleukemia cells measured as percentage of control on day 6 at a concentration of 4 mM; details: at 4 mM
[9] = system: Friend leukemia cell line; assay: The degree of erythroid maturation was measured by assessing the proportion of benzidine-positive friend leukemia cells at a concentration of 4 mM; summary of the method: as §2
[10] = system: Friend leukemia cell line; assay: The degree of erythroid maturation was measured by assessing the proportion of benzidine-positive friend leukemia cells at a concentration of 2 mM; summary of the method: as §2
[11] = system: Friend leukemia cell line; assay: Effect on the replication and erythroid differentiation of friend leukemia cells on day 3 at a concentration of 210 mM
[12] = system: Friend leukemia cell line; assay: The degree of erythroid maturation was measured by assessing the proportion of benzidine-positive cells at a concentration of 4 mM; details: at 4 mM
[13] = system: Friend leukemia cell line; assay: Percent of untreated control cell growth evaluated in friend leukemia cells on day 3 at a concentration of 105 mM; summary of the method: as §1
[14] = system: Friend leukemia cell line; assay: Effect on the replication and erythroid differentiation of friend leukemia cells on day 6 at a concentration of 210 mM
[15] = system: Friend leukemia cell line; assay: The degree of erythroid maturation was measured by assessing the proportion of benzidine-positive cells at a concentration of 210 mM; summary of the method: as §2
[16] = system: Friend leukemia cell line; assay: Cell growth of friend erythroleukemia cells measured as percentage of control on day 6 at a concentration of 105 mM; summary of the method: as §1
[17] = system: Friend leukemia cell line; assay: Cell growth of friend erythroleukemia cells measured as percentage of control on day 6 at a concentration of 1 mM; summary of the method: as §1
[18] = system: Friend leukemia cell line; assay: The degree of erythroid maturation was measured by assessing the proportion of benzidine-positive friend leukemia cells at a concentration of 1 mM; summary of the method: as §2
[19] = system: Friend leukemia cell line; assay: Percent of untreated control cell growth evaluated in friend leukemia cells on day 3 at a concentration of 1 mM; summary of the method: as §1
[20] = system: Friend leukemia cell line; assay: The degree of erythroid maturation was measured by assessing the proportion of benzidine-positive friend leukemia cells at a concentration of 16 mM; summary of the method: as §2
[21] = system: Friend leukemia cell line; assay: Cell growth of friend erythroleukemia cells measured as percentage of control on day 6 at a concentration of 16 mM; summary of the method: as §1
[22] = system: Friend leukemia cell line; assay: Percent of untreated control cell growth evaluated in friend leukemia cells on day 3 at a concentration of 16 mM; summary of the method: as §1

Row | Compound | Cell growth [4] | Cell growth [5] | Benzidine positive cells [6] | Cell growth [7] | Cell growth [8] | also measured
1 | CCCCN1CCCN(CCCC)C1=O |  |  |  |  |  | Cell growth [1]: <5%; Cell growth [2]: <1%; Benzidine positive cells [3]: <1%
2 | CN1CCCN(C)C1=O | 87% | 90% | 92% |  |  | 
3 | O=C1NCCCCN1 | 104% | 93% | 66% |  |  | 
4 | SC1=NCCCCN1 | 82% | 54% | 42% |  |  | 
5 | CN1CCCCN(C)C1=S |  |  |  | 64% | 73% | Benzidine positive cells [9]: 79%
6 | CCN(CC)C(=O)N(CC)CC | 77% | 69% |  |  |  | Benzidine positive cells [10]: 68%
7 | C[S+](C)[O-] [DIMETHYL SULFOXIDE] |  |  |  |  |  | Cell growth [11]: 72%; Benzidine positive cells [12]: 75%; Cell growth [13]: 70%; Cell growth [14]: 110%; Benzidine positive cells [15]: 94%; Cell growth [16]: 120%
8 | CN1CCCN(C)C1=S |  |  |  | 75% | 135% | Benzidine positive cells [12]: 83%
9 | O=C1NCCCN1 |  |  |  | 124% | 121% | Benzidine positive cells [12]: 15%
10 | CCN1CCN(CC)C1=S | 120% | 60% |  |  |  | Benzidine positive cells [10]: 84%
11 | CCN(CC)C(=S)N(CC)CC |  |  |  |  |  | Cell growth [1]: <4%; Cell growth [2]: <1%; Benzidine positive cells [3]: <1%
12 | CN1CCN(C)C1=S | 95% | 102% | 66% |  |  | 
13 | CCN1CCCN(CC)C1=S |  |  |  |  |  | Cell growth [17]: 97%; Benzidine positive cells [18]: 61%; Cell growth [19]: 45%
14 | O=C1NCCN1 |  |  |  | 88% | 108% | Benzidine positive cells [12]: 4%
15 | O=C(N1CCCCC1)N1CCCCC1 |  |  |  | 28% | 33% | Benzidine positive cells [9]: 10%
16 | CN1CCN(C)C1=O |  |  |  | 70% | 73% | Benzidine positive cells [12]: 92%
17 | CN1CCCCN(C)C1=O |  |  |  | 25% | 61% | Benzidine positive cells [9]: 92%
18 | CN1CCCN=C1S | 166% | 107% | 22% |  |  | 
19 | CCN1CCCCN(CC)C1=O |  |  |  | 40% | 131% | Benzidine positive cells [9]: 31%
20 | S=C1NCCN1 [ETHYLENE THIOUREA] |  |  |  | 128% | 62% | Benzidine positive cells [12]: 21%
21 | CCN1CCCN(CC)C1=O |  |  |  | 160% | 127% | Benzidine positive cells [9]: 70%
22 | CCN1CCN(CC)C1=O |  |  |  |  |  | Benzidine positive cells [20]: 81%; Cell growth [21]: 140%; Cell growth [22]: 36%
23 | CN(C)C(=S)N(C)C | 98% | 123% | 79% |  |  | 
24 | SC1=NCCCN1 | 44% | 144% | 14% |  |  | 
25 | CN1CCCNC1=O | 136% | 46% | 50% |  |  | 
